The list is not random: actives were taken first. Their share in the collection is about 1.2%.
PfGluPho inh: PfG6PD (Plasmodium falciparum) enzyme inhibition; PfGluPho enzyme, NADPH resazurin-diaphorase fluorescence; inhibition, % at 20 µM; hit rate 0.78% among 350,000;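 active means inhibition reaching at least a set limit at 20 µM in the primary screen, cut at about 59% in these data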
HKDC1 inh: inhibitors of human hexokinase HKDC1; recombinant HKDC1, G6PDH/diaphorase resazurin coupled fluorescence; inhibition, % at 20 µM; Q2TB90; hit rate 0.16% among 340,000;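 active means inhibition above about 35% when tested at 20 µM, limit read from the data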
Target sequence (Q2TB90 whole entry, looked up): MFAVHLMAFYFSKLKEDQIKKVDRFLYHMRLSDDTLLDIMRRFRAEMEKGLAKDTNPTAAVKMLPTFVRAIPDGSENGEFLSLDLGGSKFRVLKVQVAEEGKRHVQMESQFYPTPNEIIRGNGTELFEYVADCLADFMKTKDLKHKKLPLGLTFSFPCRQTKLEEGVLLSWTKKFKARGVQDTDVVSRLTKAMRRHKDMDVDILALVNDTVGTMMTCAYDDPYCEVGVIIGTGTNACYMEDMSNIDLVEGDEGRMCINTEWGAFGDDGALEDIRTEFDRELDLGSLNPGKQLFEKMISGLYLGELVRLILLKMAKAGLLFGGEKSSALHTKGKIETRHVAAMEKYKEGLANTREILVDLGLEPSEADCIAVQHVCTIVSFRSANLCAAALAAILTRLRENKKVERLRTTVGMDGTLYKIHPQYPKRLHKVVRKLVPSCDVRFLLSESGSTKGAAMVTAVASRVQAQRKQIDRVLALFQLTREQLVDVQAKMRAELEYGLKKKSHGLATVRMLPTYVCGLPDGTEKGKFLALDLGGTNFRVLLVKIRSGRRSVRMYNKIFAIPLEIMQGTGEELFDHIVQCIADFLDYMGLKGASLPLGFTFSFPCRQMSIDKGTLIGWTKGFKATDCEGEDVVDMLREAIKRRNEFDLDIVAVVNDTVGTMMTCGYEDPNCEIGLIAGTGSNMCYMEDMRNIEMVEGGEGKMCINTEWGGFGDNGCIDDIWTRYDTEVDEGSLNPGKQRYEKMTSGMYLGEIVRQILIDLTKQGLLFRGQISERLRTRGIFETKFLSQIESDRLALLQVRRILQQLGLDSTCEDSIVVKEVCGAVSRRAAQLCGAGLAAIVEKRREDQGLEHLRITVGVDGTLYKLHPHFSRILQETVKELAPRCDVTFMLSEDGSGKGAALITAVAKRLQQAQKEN
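test system = in-house recombinant HK5 (HKDC1) enzyme | amount = HKDC1 at 5 µg/mL | control set = DMSO-enzyme wells negative, buffer-substituted wells positive | compound = one dose of 20 µM, 1% DMSO | schedule = reaction time 90 min, room temperature, protected from light | technique = resorufin fluorescence at 613 nm | reagent = glucose with 1 mM ATP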
Diaphorase inh: inhibits diaphorase or chemically oxidizes, flagging diaphorase assay artifacts. diaphorase resazurin-to-resorufin fluorescence, NADH, 16 min; bacterial (C. kluyveri) enzyme, not human. inhibition, % at 20 µM. hit rate 0.69% among 190,000;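 active means primary screen inhibition at 20 µM above a set limit, cut at about 50% in these data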
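controls = No-NADH positive control and DMSO neutral control | system = Clostridium kluyveri diaphorase enzyme | timing = reaction incubation of 16 min at room temperature | signal = resorufin fluorescence 544/590 nm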
G6PDH counter: inhibits Leuconostoc G6PDH, flagging false hits in G6PDH-based assays | Purified L. mesenteroides G6PDH, diaphorase/resazurin coupled fluorescence, 45 min | hit rate 0.12% among 200,000 | inhibition, % at 5 µM; in the data active means inhibition above about 50%
PfGluPho conf: PfG6PD inhibition, single-dose confirmed. shares compounds with PfGluPho inh. recombinant PfGluPho, NADPH-diaphorase-resazurin fluorescence. inhibition, % at 20 µM. hit rate 34% among 2,400. AID 504753;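 active means inhibition of at least 50% at 20 µM in any single replicate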
Diaph ctr 10uM: diaphorase inhibition or oxidation at 10 uM NADPH; shares compounds with PfGluPho inh; diaphorase-coupled resazurin reduction, fluorescence, NADPH 10 uM; inhibition, % at 20 µM; hit rate 39% among 820;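 active means average inhibition reaching 50% or more with the compound at 20 µM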;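 further: resorufin red fluorescence formed as diaphorase reduces resazurin using NADPH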
Diaph ctr 30uM: counter-screen for P. falciparum G6PD inhibitors: diaphorase inhibitors, oxidizers; shares compounds with PfGluPho inh; Diaphorase/resazurin coupled assay, resorufin fluorescence, 30 uM NADPH; inhibition, % at 20 µM; hit rate 29% among 820;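 active means inhibition averaging 50% or more, tested at 20 µM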
Large screens that a line does not name were inactive (follow-up assays come after a bar, where shown).

CN1CCSc2ccc(C(=O)Nc3cccc(F)c3)cc21	PfGluPho inh 63.5 (no result: Diaphorase inh, G6PDH counter) | PfGluPho conf inactive
CCC(=O)c1ccc(OCC(=O)OCC(=O)Nc2cccc(S(=O)(=O)N3CCOCC3)c2)cc1	none (no result: Diaphorase inh, G6PDH counter)
C#CCOCCOCCOCCNc1nc(N2CCN(C(=O)CCCCCCCCCCNC(=O)[C@H](CCCCN)n3cc(CCO)nn3)CC2)nc(N2CCN(C(=O)CCCCCCCCCCNC(=O)[C@@H]([C@H](C)O)n3cc(C)nn3)CC2)n1	PfGluPho inh 66 (no result: Diaphorase inh, G6PDH counter) | PfGluPho conf inactive
CCOC(=O)c1sc(=S)n(-c2cc(OC)ccc2OC)c1N	PfGluPho inh 78.1 | PfGluPho conf inactive
CCOC(=O)C1=C(COC(=O)COc2cc(C)ccc2C)NC(=O)NC1C (centres undefined)	none (no result: Diaphorase inh, G6PDH counter)
CC(Sc1nnnn1C)C(=O)Nc1ncc(Cl)cc1Cl (centres undefined)	none (no result: Diaphorase inh, G6PDH counter)
O=[N+]([O-])c1ccc(Nc2cccc3c2[nH]c2c(-c4ccccc4)nccc23)c([N+](=O)[O-])c1	PfGluPho inh 84 (no result: Diaphorase inh, G6PDH counter) | PfGluPho conf inactive
O=C(/C=C/c1ccccc1)Nc1scc(-c2ccccc2)c1C(=O)O	PfGluPho inh 60.6 | PfGluPho conf inactive
CN(C)c1ccc(C(CNC(=O)c2ccco2)N2CCCC2)cc1 (centres undefined)	none (no result: Diaphorase inh, G6PDH counter)
NCCNc1ccc(C(=O)N2c3ccccc3Sc3ccccc32)cc1[N+](=O)[O-]	PfGluPho inh 69.3 (no result: Diaphorase inh, G6PDH counter) | PfGluPho conf 91.8 | Diaph ctr 10uM inactive | Diaph ctr 30uM inactive
CC(C)c1nc2sc3c(=O)n(N)cnc3c2c2c1COC(C)(C)C2	PfGluPho inh 60.5 | PfGluPho conf inactive
CC(SCc1ccccc1)C(=O)N/N=C/c1ccc2c(c1)OCO2 (centres undefined)	none
CCCc1cc(-c2nc(N)ncc2-c2csc(C)n2)c(O)cc1OC	none
CN1CCc2c(sc3c2c(=O)n(-c2ccccc2)c2nnc(SCc4ccccc4)n32)C1	PfGluPho inh 60.2 | PfGluPho conf inactive
CN(N=Cc1ccccc1)C(=S)Nc1ccccc1	none (no result: HKDC1 inh, Diaphorase inh, G6PDH counter)
Nc1c(C(=O)OCC2CCCO2)c2nc3ccccc3nc2n1C1CCCC1 (centres undefined)	none | PfGluPho conf inactive
COc1cc(NC(C)=O)c2ncccc2c1NC(C)=O	none (no result: Diaphorase inh, G6PDH counter)
CC(NC(=O)Cc1ccccc1)C(=O)O (centres undefined)	none (no result: Diaphorase inh, G6PDH counter)
CC(Sc1ccc(S(=O)(=O)N2CCOCC2)cn1)c1ccccc1Cl (centres undefined)	none (no result: Diaphorase inh, G6PDH counter) | PfGluPho conf inactive
CN1/C(=N\O)c2cccc3cccc1c23	PfGluPho inh 76.2 | PfGluPho conf inactive
CSCCC(NC(=O)c1ccccc1)C(=O)NCCCSc1ccccc1 (centres undefined)	none (no result: Diaphorase inh, G6PDH counter)
COc1ccc([N+](=O)[O-])cc1/C=N/NC(=O)/C(=C\c1cccs1)NC(=O)c1ccccc1	PfGluPho inh 99.1 | PfGluPho conf 82.3 | Diaph ctr 10uM 85.5 | Diaph ctr 30uM 69.7
COc1ccc(CNC(=O)c2sc(=S)n(-c3ccc(OC)cc3)c2N)cc1	PfGluPho inh 63 | PfGluPho conf inactive
CCCCn1nc(C(=O)Nc2cc(C(F)(F)F)ccc2N2CCOCC2)ccc1=O	none (no result: Diaphorase inh, G6PDH counter)
[O-]/[N+](=C\c1ccncc1)c1ccccc1	PfGluPho inh 74 | PfGluPho conf 52 | Diaph ctr 10uM inactive | Diaph ctr 30uM inactive
COc1cc(NS(=O)(=O)c2cc3[nH]c(=O)c(=O)[nH]c3cc2C)cc(OC)c1OC	PfGluPho inh 63.1 (no result: Diaphorase inh, G6PDH counter) | PfGluPho conf inactive
CCOc1ccccc1NC(=O)CCS(=O)(=O)c1ccc2c(c1)CCN2C(C)=O	none (no result: Diaphorase inh, G6PDH counter)
O=C(CSc1nnc(SCc2ccccc2Cl)s1)N/N=C/c1c[nH]c2ccccc12	PfGluPho inh 89 | PfGluPho conf inactive
Cc1cccc(CN2CCc3c([nH]c4ccccc34)C2C(C)(C)C)n1 (centres undefined)	none (no result: Diaphorase inh, G6PDH counter)
Cc1cc(/C=N/NC(=O)c2ccncc2)c(C)n1-c1ccccc1	none
COc1ccc2c(c1)c(C(=O)N/N=C/c1cccc(O)c1)c(C)n2C	none
CCn1cc(/C=N/NC(=O)c2ccc(C#N)cc2F)c2ccccc21	PfGluPho inh 107 | PfGluPho conf 89 | Diaph ctr 10uM 81 | Diaph ctr 30uM 64
O=S(=O)(Cc1cccc(F)c1)c1c[nH]c2ccccc12	PfGluPho inh 85.9 | PfGluPho conf inactive
CC(CCc1ccccc1)NC(=O)CCNC(=O)c1ccccc1Cl (centres undefined)	none (no result: Diaphorase inh, G6PDH counter)
O=C(N/N=C/c1ccc(OCc2ccccc2)cc1)c1ccncc1	none
Cc1cc(C)n2nc(-c3ccc(Br)cc3)cc2n1	none (no result: Diaphorase inh, G6PDH counter)
CN(C)c1ccc(C=c2c3ccccc3n3c2c2ccccc2[n+]3C)cc1	PfGluPho inh 89 (no result: Diaphorase inh, G6PDH counter) | PfGluPho conf 88 | Diaph ctr 10uM inactive | Diaph ctr 30uM inactive
Cc1cccc(N=Nc2cnc(N)s2)c1	none (no result: Diaphorase inh, G6PDH counter)
CCN(C(=O)COC(=O)/C=C/c1c(C)nn(-c2ccccc2)c1C)c1c(N)n(Cc2ccccc2)c(=O)[nH]c1=O	none (no result: Diaphorase inh, G6PDH counter)
Cc1ccc(C)c2c1CCCC2=O	none (no result: HKDC1 inh, Diaphorase inh, G6PDH counter)
CC(=O)c1ccc(OCCCC(=O)Nc2cccc(S(=O)(=O)N3CCCCC3)c2)cc1	none (no result: Diaphorase inh, G6PDH counter)
COC(=O)c1[nH]c2ccc(C)cc2c1NS(=O)(=O)c1ccc(F)cc1	PfGluPho inh 68 | PfGluPho conf inactive
COc1ccc(C2(CNC(=O)c3ccc(OC)c([N+](=O)[O-])c3)CCCCC2)cc1OC	PfGluPho inh 85.5 | PfGluPho conf 52.6 | Diaph ctr 10uM 53.5 | Diaph ctr 30uM inactive
CC(=O)Nc1ccc2ccccc2c1	none
O=C(OCc1c(-c2ccccc2)ncc2ccccc12)N1CCOCC1	none (no result: Diaphorase inh, G6PDH counter)
Oc1c(I)cc(I)c2cccnc12	PfGluPho inh 65 | PfGluPho conf inactive
CC(C)(C)c1ccc(OCCn2nc(C(=O)O)c3ccccc3c2=O)cc1	PfGluPho inh 62 (no result: Diaphorase inh, G6PDH counter) | PfGluPho conf inactive
CC(=O)N1CCN(c2ccc(NC(=S)NC(=O)COc3ccc(C(C)(C)C)cc3)cc2)CC1	none
Cc1ccc(C(=O)N2CCSC2=S)cc1	none
CCOC(=O)Cn1cnc2c(cnn2-c2ccccc2)c1=O	none (no result: Diaphorase inh, G6PDH counter)
CCOC(=O)c1cnc(-c2ccccc2O)nc1Cl	PfGluPho inh 60 | PfGluPho conf inactive
O=C(CCl)N(O)c1ccc(C=Cc2ccccc2)cc1	PfGluPho inh 62 (no result: Diaphorase inh, G6PDH counter) | PfGluPho conf inactive
CCn1c2ccccc2c2nc3ccccc3nc21	none
Cc1ccc(N(CC(=O)NC2CCCCC2)C(=O)CNC(=O)c2ccco2)cc1F	none (no result: Diaphorase inh, G6PDH counter)
COc1cc2c(cc1[N+](=O)[O-])-c1ccc([N+](=O)[O-])cc1C2=NNC(N)=S	PfGluPho inh 73.4 (no result: HKDC1 inh, Diaphorase inh, G6PDH counter) | PfGluPho conf inactive
Oc1ccc(/C=N/N=C(c2ccccc2)c2ccccc2)c(O)c1O	PfGluPho inh 74.6, Diaphorase inh 75.0 | PfGluPho conf 72.5 | Diaph ctr 10uM 50.7 | Diaph ctr 30uM inactive
COc1cc(C(=O)OCC(=O)Nc2ccccc2)cc2c1OCCO2	none (no result: HKDC1 inh, Diaphorase inh, G6PDH counter)

Source: PubChem BioAssay
